# Measured values reported in ChEMBL document CHEMBL5223075, “Discovery of thienothiazolocarboxamide analogues as novel anti-tubercular agent” (Bioorg Med Chem, 2020).
# Activity calls are given as the source filed them. The rule behind the calls is not given here.
# Columns and labels:
# [1] = Oral bioavailability in BALB/c mouse at 10 mg/kg by LC-MS analysis; type: ADME, organism-based; details: in vivo
# In short: (§1)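 Female BALB/c mice, 6-8 weeks old. Dosed i.v. at 2 or 3 mg/kg, or orally at 10 mg/kg. Vehicles varied by compound: DMSO/Captisol, DMSO/PEG400/SBE-b-CD, or DMSO/Cremophor EL/Captisol. Blood was held at 4°C within 1 h, then centrifuged at 3200 × g for 10 min at 4°C. Plasma was kept at 4°C, and compound levels were measured by LC-MS.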
# [2] = Genotoxicity in Salmonella typhimurium TA100 by Ames mutagenicity test; type: toxicity; details: salmonella enterica subsp. enterica serovar typhimurium
# [3] = Ratio of drug concentration in lung to plasma in BALB/c mouse at 10 mg/kg, po by LC-MS analysis; type: ADME, organism-based; in short: as §1
# [4] = Metabolic stability in human liver microsome assessed as phase II mediated metabolite formation by measuring half-life; type: ADME; details: microsomes
# [5] = system: Mycobacterium tuberculosis; test: Antibacterial activity against Mycobacterium tuberculosis H37Rv ATCC 27294 infected in BALB/c mouse assessed as reduction in bacterial burden in lungs at 100 mg/kg, po administered five times a week for 28 days; type: functional; details: time 28 day
# In short: (§2)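 Female BALB/c mice, 6-8 weeks old, were infected intranasally with ~300-600 CFU H37Rv, 5 mice per group. Oral gavage began at day 21, 5 days/week for 4 weeks. Lungs were taken a day after the last dose, homogenized in PBS, serially diluted and plated in duplicate on 7H11-OADC agar for 2-5 weeks at 37°C. Detection limit ~2.3 logs. Bonferroni test against vehicle-treated mice.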
# [6] = AUClast in BALB/c mouse at 10 mg/kg, po by LC-MS analysis; type: ADME, organism-based; set-up: dose 10 mg/kg, route po; details: in vivo; in short: as §1
# [7] = Metabolic stability in mouse liver microsome assessed as phase I mediated metabolite formation by measuring half-life; type: ADME; details: microsomes
# [8] = Metabolic stability in mouse liver microsome assessed as phase II mediated metabolite formation by measuring half-life; type: ADME; details: microsomes
# [9] = Protein binding in mouse plasma; type: ADME, cell-free; details: read-out: PPB (converted)
# [10] = Tmax in BALB/c mouse at 10 mg/kg, po by LC-MS analysis; type: ADME, organism-based; details: in vivo; in short: as §1
# HepG2 = test: Cytotoxicity against human HepG2 cells assessed as inhibition of cell growth; type: functional, cell-based
# [11] = system: Mycobacterium tuberculosis; test: Antibacterial activity against Mycobacterium tuberculosis H37Rv ATCC 27294 infected in BALB/c mouse assessed as reduction in CFU in lungs at 20 mg/kg, po administered five times a week for 28 days; type: functional, organism-based; details: time 28.0 day; in short: as §2
# [12] = Solubility of the compound at pH 2.1; type: physicochemical; details: buffer
# [13] = Clearance in BALB/c mouse at 3 mg/kg, iv by LC-MS analysis; type: ADME, organism-based; details: in vivo; in short: as §1
# [14] = Stability in human plasma measured after 2 hrs; type: ADME, cell-free; details: read-out: Stability
# [15] = system: Mycobacterium tuberculosis; test: Antitubercular activity against Mycobacterium tuberculosis H37Rv ATCC 27294 expressing the green fluorescence protein assessed as inhibition of bacterial growth by measuring GFP fluorescence incubated for 5 days by fluorescence based plate reader analysis; type: functional, organism-based; details: H37Rv ATCC 27294, 120 h
# In short: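 H37Rv-GFP was grown 14 days in 7H9/OADC/Tween/glycerol/hygromycin, washed, and seeded at ~3×10^6 CFU/mL. Compounds were given as 10-point 2-fold series starting at 20 or 1 µM, in 1% DMSO final. Plates ran 5 days at 37°C, 5% CO2, with rifampicin 1 µg/mL as positive control. GFP fluorescence was read and IC50 taken from a 4-parameter sigmoid fit.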
# A549 = test: Cytotoxicity against human A549 cells assessed as inhibition of cell growth; type: functional, cell-based
# [16] = Genotoxicity in Salmonella typhimurium TA98 in the presence of S9 fraction by Ames mutagenicity test; type: toxicity, subcellular; details: salmonella enterica subsp. enterica serovar typhimurium
# [17] = system: Mycobacterium tuberculosis; test: Antibacterial activity against Mycobacterium tuberculosis H37Rv ATCC 27294 infected in BALB/c mouse assessed as reduction in CFU in lungs at 50 mg/kg, po administered five times a week for 28 days; type: functional, organism-based; details: time 28.0 day; in short: as §2
# [18] = Genotoxicity in Salmonella typhimurium TA98 by Ames mutagenicity test; type: toxicity; details: salmonella enterica subsp. enterica serovar typhimurium
# [19] = system: Mycobacterium tuberculosis; test: Antitubercular activity against Mycobacterium tuberculosis H37Rv ATCC 27294 expressing the green fluorescence protein infected in mouse RAW264.7 cells assessed as inhibition of bacterial growth pre-infected with cell followed by compound addition and measured after 5 days by Hoechst 33342 staining based analysis; type: functional, organism-based; details: H37Rv ATCC 27294, RAW264.7, 120 h
# In short: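 RAW 264.7 cells, passages 2-9, were infected with washed H37Rv-GFP at MOI 20 for 2 h at 37°C with shaking. Cells were washed and plated at 20,000/well over 2-fold compound dilutions for 5 days. Nuclei were stained with 5 µM Hoechst (final) and 3 fields/well imaged. Four parameters (cell count, bacterial area, area per infected cell, infected-cell ratio) were each fitted by 4-parameter sigmoid, and the IC50s averaged.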
# [20] = Half-life in BALB/c mouse at 3 mg/kg, iv by LC-MS analysis; type: ADME, organism-based; details: in vivo; in short: as §1
# [21] = Volume of distribution at steady state in BALB/c mouse at 3 mg/kg, iv by LC-MS analysis; type: ADME, organism-based; details: in vivo, read-out: Vdss; in short: as §1
# [22] = Drug concentration in BALB/c mouse plasma at 10 mg/kg, po by LC-MS analysis; type: ADME, organism-based; details: in vivo; in short: as §1
# [23] = Metabolic stability in human liver microsome assessed as phase I mediated metabolite formation by measuring half-life; type: ADME; details: microsomes
# [24] = Cmax in BALB/c mouse at 10 mg/kg, po by LC-MS analysis; type: ADME, organism-based; set-up: dose 10 mg/kg, route po; details: in vivo; in short: as §1
# Jurkat = test: Cytotoxicity against human Jurkat cells assessed as inhibition of cell growth; type: functional, cell-based
# [25] = system: Mycobacterium tuberculosis; test: Antibacterial activity against Mycobacterium tuberculosis H37Rv ATCC 27294 infected in BALB/c mouse assessed as decrease in number of CFU in lungs at 100 mg/kg, po administered five times a week for 28 days; type: functional; details: time 28 day; in short: as §2
# [26] = Stability in mouse plasma measured after 2 hrs; type: ADME, cell-free; details: read-out: Stability
# [27] = Protein binding in human plasma; type: ADME, cell-free; details: read-out: PPB (converted)
# [28] = Genotoxicity in Salmonella typhimurium TA100 in the presence of S9 fraction by Ames mutagenicity test; type: toxicity, subcellular; details: salmonella enterica subsp. enterica serovar typhimurium
# [29] = Solubility of the compound at pH 7.4; type: physicochemical; details: buffer
# [30] = Drug concentration in BALB/c mouse lung at 10 mg/kg, po by LC-MS analysis; type: ADME, organism-based; details: in vivo; in short: as §1
# [31] = Cytotoxicity against HEK293 cells assessed as inhibition of cell growth; type: toxicity, cell-based; details: human
# [32] = Half-life in BALB/c mouse at 10 mg/kg, po by LC-MS analysis; type: ADME, organism-based; details: in vivo; in short: as §1
# [33] = system: Mycobacterium tuberculosis; test: Antibacterial activity against Mycobacterium tuberculosis H37Rv ATCC 27294 infected in BALB/c mouse assessed as reduction in bacterial load in lungs at 25 to 100 mg/kg, po administered five times a week for 28 days; type: functional, organism-based; details: dose 25-100 mg/kg, time 28.0 day; in short: as §2
# [34] = Volume of distribution at steady state in BALB/c mouse at 2 mg/kg, iv by LC-MS analysis; type: ADME, organism-based; details: in vivo, read-out: Vdss; in short: as §1
# [35] = Half-life in BALB/c mouse at 2 mg/kg, iv by LC-MS analysis; type: ADME, organism-based; details: in vivo; in short: as §1
# [36] = Clearance in BALB/c mouse at 2 mg/kg, iv by LC-MS analysis; type: ADME, organism-based; details: in vivo; in short: as §1
# [37] = Stability in mouse plasma measured after 4 hrs; type: ADME, cell-free; details: read-out: Stability
# [38] = Stability in human plasma measured after 4 hrs; type: ADME, cell-free; details: read-out: Stability
structure (smiles),measurement,setting,value
O=C(Nc1ccc(-c2ccc(F)cn2)cc1)c1cc2sc(NCCN3CCOCC3)nc2s1,bioavailability,[1],102%
same,Activity,[2],Non-Toxic
same,Kp,[3],4.8
same,t1/2,[4],> 1 h
same,log(activity),[5],4
same,AUC(0-t),[6],10400 ng·h/mL
same,t1/2,[7],0.758 h
same,t1/2,[8],> 1 h
same,fraction unbound,[9],0.002
same,Tmax,[10],1 h
same,IC50,HepG2,> 50000 nM
same,Activity,[11],inactive
same,solubility,[12],43.6 µg/mL
same,clearance,[13],14.9 mL/min/kg
same,remaining at 2 h,[14],98.2%
same,IC50,[15],760 nM
same,IC50,A549,> 50000 nM
same,Activity,[16],Non-Toxic
same,Activity,[17],Active
same,Activity,[18],Non-Toxic
same,IC50,[19],190 nM
same,half-life,[20],1.2 h
same,Vd,[21],1.52 L/kg
same,Cp,[22],3380 ng/mL
same,t1/2,[23],> 1 h
same,Cmax,[24],2940 ng/mL
same,IC50,Jurkat,> 50000 nM
same,Activity,[25],2.7 log10CFU
same,remaining at 2 h,[26],> 100%
same,fraction unbound,[27],0.002
same,Activity,[28],Non-Toxic
same,solubility,[29],0.76 µg/mL
same,Ct,[30],16180 ng/mL
same,IC50,[31],> 50000 nM
same,half-life,[32],2.3 h
Cc1nc2cc(NC(=O)c3cc4sc(N5CCC(C(=O)N(C)C)CC5)nc4s3)ccc2o1,Activity,[33],inactive
same,bioavailability,[1],71.2%
same,Activity,[2],Non-Toxic
same,Kp,[3],0.7
same,t1/2,[4],1.66 h
same,Vd,[34],0.701 L/kg
same,AUC(0-t),[6],10000 ng·h/mL
same,t1/2,[7],> 1 h
same,t1/2,[8],2.07 h
same,fraction unbound,[9],0.036
same,Tmax,[10],1 h
same,IC50,HepG2,> 50000 nM
same,solubility,[12],4 µg/mL
same,remaining at 2 h,[14],86.1%
same,IC50,[15],500 nM
same,IC50,A549,> 50000 nM
same,Activity,[16],Non-Toxic
same,Activity,[18],Non-Toxic
same,IC50,[19],510 nM
same,Cp,[22],4400 ng/mL
same,half-life,[35],0.92 h
same,t1/2,[23],> 1 h
same,Cmax,[24],7010 ng/mL
same,IC50,Jurkat,> 50000 nM
same,remaining at 2 h,[26],95.7%
same,fraction unbound,[27],0.049
same,Activity,[28],Non-Toxic
same,clearance,[36],11.8 mL/min/kg
same,solubility,[29],1.2 µg/mL
same,Ct,[30],2986 ng/mL
same,IC50,[31],> 50000 nM
same,half-life,[32],0.99 h
Cc1nc2cc(NC(=O)c3cc4sc(N5CCOCC5)nc4s3)ccc2o1,t1/2,[4],> 1 h
same,Vd,[34],0.626 L/kg
same,t1/2,[7],> 1 h
same,t1/2,[8],> 1 h
same,fraction unbound,[9],0.001
same,solubility,[12],5.3 µg/mL
same,IC50,[15],420 nM
same,IC50,[19],200 nM
same,remaining at 4 h,[37],74.7%
same,half-life,[35],0.33 h
same,t1/2,[23],> 1 h
same,Cmax,[24],313 ng/mL
same,fraction unbound,[27],0.012
same,remaining at 4 h,[38],86.8%
same,clearance,[36],121 mL/min/kg
same,solubility,[29],0.82 µg/mL
